pIC50: −log10 of the molar value. Calls of active or inactive are those of the source. The calls are words filed in the database; no cut-off is given here.
What was measured:
[1] = tested on: SK-OV-3; assay: Cytotoxicity against human SKOV3 cells after 48 hrs by MTT assay; format: functional, cell-based; conditions: SK-OV-3, 48 h
Summary of the method: (§1)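 Log-phase cells were seeded at about 1 × 10⁵ cells/mL in 96-well plates and allowed to settle 12 h at 37 °C in 5% CO₂. Compounds were added at five concentrations for 48 h. Absorbance was read at dual wavelength 570/630 nm. Survival was expressed as a percentage of control, and IC50 was calculated by the Bliss method (n = 5). Each test was run in triplicate.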

[2] = tested on: L02; assay: Cytotoxicity against human HL7702 cells after 48 hrs by MTT assay; format: cell-based; conditions: L02, 48 h; summary of the method: as §1
[3] = tested on: HeLa; assay: Cytotoxicity against human HeLa cells after 48 hrs by MTT assay; format: functional, cell-based; summary of the method: as §1
[4] = tested on: NCI-H460; assay: Induction of apoptosis in human NCI-H460 cells assessed as late apoptotic cells at 5 uM after 24 hrs by Annexin V-FITC/propidium iodide staining based flow cytometric method (reference value: 0.839%); format: functional
[5] = tested on: NCI-H460; assay: Induction of apoptosis in human NCI-H460 cells assessed as necrotic cells at 5 uM after 24 hrs by Annexin V-FITC/propidium iodide staining based flow cytometric method (reference value: 1.84%); format: functional
[6] = tested on: NCI-H460; assay: Induction of apoptosis in human NCI-H460 cells assessed as necrotic cells at 10 uM after 24 hrs by Annexin V-FITC/propidium iodide staining based flow cytometric method (reference value: 1.84%); format: functional
[7] = tested on: NCI-H460; assay: Induction of apoptosis in human NCI-H460 cells after 24 hrs by Annexin V-FITC/propidium iodide staining based flow cytometric method; format: functional, cell-based
[8] = tested on: NCI-H460; assay: Cell cycle arrest in human NCI-H460 cells assessed as accumulation at S-phase at 10 uM after 48 hrs by propidium iodide staining based flow cytometric method (reference value: 21.79%); format: functional
[9] = tested on: NCI-H460; assay: Cell cycle arrest in human NCI-H460 cells assessed as increase in accumulation at G2-phase after 48 hrs by propidium iodide staining based flow cytometric method; format: functional
[10] = tested on: NCI-H460; assay: Disruption of mitochondrial membrane potential in human NCI-H460 cells assessed as intact mitochondrial membrane potential at 5 uM after 24 hrs by JC-1 staining based flow cytometric method (reference value: 11.9%); format: functional
Summary of the method: (§2)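 NCI-H460 cells were treated 24 h at 5 or 10 µM, with untreated cells as control. The medium was replaced, and the JC-1 probe was added 20 min later. Cells were then pelleted at 2000 rpm, washed twice in ice-cold PBS and analysed by flow cytometry with excitation at 488 nm and emission at 530 and 590 nm.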

[11] = tested on: NCI-H460; assay: Disruption of mitochondrial membrane potential in human NCI-H460 cells assessed as intact mitochondrial membrane potential at 10 uM after 24 hrs by JC-1 staining based flow cytometric method (reference value: 11.9%); format: functional; summary of the method: as §2
[12] = tested on: NCI-H460; assay: Induction of apoptosis in human NCI-H460 cells assessed as increase in cleaved caspase-3 expression at 5 to 10 uM after 48 hrs by Western blot method; format: functional, cell-based
Summary of the method: (§3)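 NCI-H460 cells were treated 48 h at various concentrations. Cells were washed in ice-cold PBS and lysed on ice for 20 min, and lysates were spun at 20000 g and 4 °C for 5 min. Protein was quantified by BCA, and equal amounts were run on 12% SDS-PAGE and transferred to PVDF. Membranes were blocked in 5% milk/TBST, probed overnight at 4 °C with primary antibodies (β-actin as reference), then with peroxidase secondary for 2 h. Bands were detected by chemiluminescence.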

[13] = tested on: NCI-H460; assay: Induction of apoptosis in human NCI-H460 cells assessed as upregulation of Bax expression after 48 hrs by Western blot method; format: functional, cell-based; summary of the method: as §3

COc1ccc(/C=C/C(=O)c2cc(OC)c(OC)c(OC)c2)cc1OCC(=O)Nc1ccccc1Cl
pIC50 [1]: 5.20
pIC50 [2]: < 4.30
pIC50 [3]: 5.34
Activity [4]: 3.45%
Activity [5]: 1.1%
Activity [6]: 10.9%
Activity [7]: Dose-dependent effect
Activity [8]: 20.81%
Activity [9]: Dose-dependent effect
Activity [10]: 16.9%
Activity [11]: 26.2%
Activity [12]: Active
Activity [13]: Dose-dependent effect

— ChEMBL document CHEMBL4028810, “Synthesis and biological evaluation of novel chalcone derivatives as a new class of microtubule destabilizing agents” (Eur J Med Chem, 2017)
